ChEMBL document CHEMBL1128743, “Synthesis of tight binding inhibitors and their action on the proprotein-processing enzyme furin” (J Med Chem, 1995)

Tests used:
Furin = Furin (Homo sapiens, UniProt P09958); experiment: Inhibitory activity against furin
[1] = molecular target: Subtilisin Carlsberg (Bacillus licheniformis) (UniProt P00780); experiment: Inhibitory activity against subtilism Carlsberg; No inhibition
Serine protease 1 = Serine protease 1 (Homo sapiens, UniProt P07477); experiment: Inhibitory activity against trypsin
How it was run: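 Trypsin was tested in the furin buffer: 100 mM HEPES pH 7.5, 0.5% Triton X-100, 1 mM CaCl2, 1 mM 2-mercaptoethanol.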

Chain of Furin (P09958 whole entry): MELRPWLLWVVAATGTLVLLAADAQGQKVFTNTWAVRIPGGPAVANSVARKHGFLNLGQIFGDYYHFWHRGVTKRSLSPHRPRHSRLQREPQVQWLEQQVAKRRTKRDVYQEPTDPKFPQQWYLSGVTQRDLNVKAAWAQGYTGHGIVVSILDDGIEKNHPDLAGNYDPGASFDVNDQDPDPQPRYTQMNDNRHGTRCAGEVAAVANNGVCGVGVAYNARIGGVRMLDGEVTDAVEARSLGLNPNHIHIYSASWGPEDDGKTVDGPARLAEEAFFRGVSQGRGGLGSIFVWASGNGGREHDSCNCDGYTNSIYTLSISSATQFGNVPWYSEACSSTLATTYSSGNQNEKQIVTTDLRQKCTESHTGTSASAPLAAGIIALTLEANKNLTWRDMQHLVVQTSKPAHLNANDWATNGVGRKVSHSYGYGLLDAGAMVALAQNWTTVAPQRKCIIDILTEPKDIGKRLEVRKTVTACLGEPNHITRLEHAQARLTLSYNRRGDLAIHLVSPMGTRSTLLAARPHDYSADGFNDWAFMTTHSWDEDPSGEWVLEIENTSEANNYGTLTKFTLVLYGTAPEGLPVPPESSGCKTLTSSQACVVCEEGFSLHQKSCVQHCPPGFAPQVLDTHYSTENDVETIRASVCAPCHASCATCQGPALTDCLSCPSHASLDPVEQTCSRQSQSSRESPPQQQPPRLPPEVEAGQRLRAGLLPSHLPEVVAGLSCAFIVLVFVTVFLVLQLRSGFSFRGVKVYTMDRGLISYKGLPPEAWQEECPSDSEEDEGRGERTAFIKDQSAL
Chain of Serine protease 1 (P07477 whole entry): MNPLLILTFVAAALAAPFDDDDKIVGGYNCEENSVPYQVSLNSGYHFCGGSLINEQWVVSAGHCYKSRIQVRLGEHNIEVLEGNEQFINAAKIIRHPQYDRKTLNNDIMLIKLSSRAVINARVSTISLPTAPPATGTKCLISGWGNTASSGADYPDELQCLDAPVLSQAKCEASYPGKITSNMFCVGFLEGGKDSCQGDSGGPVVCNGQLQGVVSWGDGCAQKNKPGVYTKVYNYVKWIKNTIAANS
Chain of Subtilisin Carlsberg (Bacillus licheniformis) (P00780 whole entry, looked up): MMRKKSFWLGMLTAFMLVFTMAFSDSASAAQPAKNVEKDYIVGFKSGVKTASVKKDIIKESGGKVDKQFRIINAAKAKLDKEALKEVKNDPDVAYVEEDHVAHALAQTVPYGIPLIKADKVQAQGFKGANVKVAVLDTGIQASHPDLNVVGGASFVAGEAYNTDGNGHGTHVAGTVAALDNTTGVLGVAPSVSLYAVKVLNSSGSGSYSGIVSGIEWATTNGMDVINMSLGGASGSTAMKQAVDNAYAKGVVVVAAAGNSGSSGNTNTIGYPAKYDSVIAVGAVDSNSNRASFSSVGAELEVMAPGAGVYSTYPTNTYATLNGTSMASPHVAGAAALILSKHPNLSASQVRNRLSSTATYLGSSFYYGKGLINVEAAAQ

Structure (SMILES) | Ki (Furin) | Ki [1] | Ki (Serine protease 1)
CCCCCCCCCCN[C@@H](CCCN=C(N)N)C(=O)N[C@H](C(=O)N[C@@H](CCCCN)C(=O)N[C@@H](CCCN=C(N)N)C(=O)CCC(=O)N[C@@H](C(=O)NCC(=O)N[C@H](CC(C)C)C(=O)OC)C(C)C)C(C)C | 330 nM | Not Active | 20900 nM
CCCCCCCCCCN[C@@H](CCCNC(=N)N)C(=O)N[C@H](C(=O)N[C@@H](CCCCN)C(=O)N[C@@H](CCCNC(=N)N)C(=O)CN[C@@H](C)C(=O)N[C@H](C(=O)NCC(=O)OC)C(C)C)C(C)C |  |  | 1900 nM
COC(=O)[C@@H](CC(C)C)NC(=O)CNC(=O)[C@H](NC(=O)CCC(=O)[C@H](CCCN=C(N)N)NC(=O)[C@H](CCCCN)NC(=O)[C@@H](NC(=O)[C@H](CCCN=C(N)N)NC(C)=O)C(C)C)C(C)C | 350 nM |  | 

More lines, now with the values ahead:

Ki (Furin) | Ki [1] | Ki (Serine protease 1) | Structure (SMILES)
26 nM |  |  | CCCCCCCCCCN[C@@H](CCCN=C(N)N)C(=O)N[C@H](C(=O)N[C@@H](CCCCN)C(=O)N[C@H](CCCN=C(N)N)C(=O)CN[C@@H](C)C(=O)N[C@H](C(=O)NCC(N)=O)C(C)C)C(C)C
240 nM |  |  | CCCCCCCCCCN[C@@H](CCCN=C(N)N)C(=O)N[C@H](C(=O)N[C@@H](CCCCN)C(=O)N[C@@H](CCCN=C(N)N)C(=O)CCC(=O)OC)C(C)C
3.4 nM |  |  | CCCCCCCCCCN[C@@H](CCCN=C(N)N)C(=O)N[C@H](C(=O)N[C@@H](CCCCN)C(=O)N[C@@H](CCCN=C(N)N)C(=O)CN[C@@H](C)C(=O)N[C@H](C(=O)NCC(N)=O)C(C)C)C(C)C
